# mIAP inh: blocks mouse intestinal alkaline phosphatase; AID 2806; 330,000 compounds, 0.2% hits; inhibition, % at 10 µM; purified mouse IAP, CDP-Star luminescence, 30 min;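 active means inhibition of at least 40% at 10 µM in the primary screen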;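 further: plate controls were DMSO with enzyme for no effect and no enzyme wells for full effect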
# bIAP act: intestinal alkaline phosphatase (bovine) activation; purified bovine IAP, CDP-star luminescence, 30 min; stronger effect = higher value; fold of DMSO-control signal, blank-subtracted; activation factor at 20 µM; 200,000 compounds, 0.17% hits;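 active means activation factor of 2 or more at 20 µM, a signal rise over negative controls twice the positive control's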
# hIAP activ: increases human intestinal alkaline phosphatase activity | 330,000 compounds, 0.16% hits | activation factor at 10 µM | purified human IAP, CDP-Star luminescence, 30 min; stronger effect = higher value; 1 = vehicle-only enzyme, 0 = enzyme-free background | P09923;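 active means activation factor of the enzyme at least 2-fold when tested at 20 µM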
# Target sequence (P09923 whole entry, looked up): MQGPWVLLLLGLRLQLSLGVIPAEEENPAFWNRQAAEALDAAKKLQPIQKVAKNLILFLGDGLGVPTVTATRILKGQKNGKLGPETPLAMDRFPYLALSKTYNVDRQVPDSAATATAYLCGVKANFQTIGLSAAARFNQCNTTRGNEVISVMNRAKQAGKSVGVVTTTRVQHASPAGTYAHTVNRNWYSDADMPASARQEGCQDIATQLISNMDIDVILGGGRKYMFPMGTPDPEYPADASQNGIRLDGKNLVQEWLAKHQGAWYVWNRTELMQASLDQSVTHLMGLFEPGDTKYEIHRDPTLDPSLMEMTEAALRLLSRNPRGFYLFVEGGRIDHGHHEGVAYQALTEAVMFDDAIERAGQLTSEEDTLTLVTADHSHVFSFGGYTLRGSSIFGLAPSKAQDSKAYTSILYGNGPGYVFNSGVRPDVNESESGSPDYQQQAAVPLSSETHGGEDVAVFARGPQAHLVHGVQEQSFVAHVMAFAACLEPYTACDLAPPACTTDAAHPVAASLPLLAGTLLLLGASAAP
# bIAP inhibitor: blocks bovine intestinal alkaline phosphatase activity; AID 1019; 190,000 tested, under 10 active; purified bovine IAP, CDP-star luminescence, 30 min; inhibition, % at 20 µM;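 active means over 50% inhibition of intestinal alkaline phosphatase at 20 µM in the single-dose screen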
#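 System: purified bovine intestinal alkaline phosphatase (IAP) enzyme; Input: IAP diluted 1/65,000,000 in the well; Measured by: CDP-star luminescence signal; Compound dosing: 20 µM single dose; Incubation: 30 min reaction at room temperature.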
# mIAP act: increases mouse intestinal alkaline phosphatase activity; muIAP, CDP-Star luminescence, 30 min; stronger effect = higher value; 1 = vehicle-only enzyme signal, 0 = enzyme-free wells; activation factor at 10 µM; 330,000 compounds, 0.24% hits;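 active means activation factor of at least 2 at 20 µM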
#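 also added = chemiluminescent substrate CDP-Star | test system = mouse IAP enzyme | signal = chemiluminescence readout | compound = DMSO-dissolved test compounds | incubation = 30 min at room temperature | benchmarks = DMSO wells, no-enzyme wells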
# hIAP block: human IAP inhibition | AID 2544 | P09923 | 330,000 compounds, 0.12% hits | purified IAP, CDP-Star luminescence, 30 min | inhibition, % at 10 µM;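 active means inhibition reaching a set limit with compound at 10 µM in the primary screen, cut at about 35% in these data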;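 further: plate controls were DMSO wells with enzyme for no effect and no-enzyme buffer wells for full effect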
# mIAP inh conf: mouse IAP inhibition confirmation. shares compounds with mIAP inh. purified mouse IAP, CDP-Star luminescence, 30 min. inhibition, % at 10 µM. 11,000 compounds, 4.7% hits;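 active means inhibition of at least 40% at 10 µM in either of the two replicates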;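 further: plate controls were DMSO wells with enzyme for no effect and buffer wells lacking enzyme for full effect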
# Active calls of the source: *; i = inactive; / = no result given. Only some compounds are listed: those with a hit (about 0.77% of all), similar ones and a draw of the others.
SMILES,mIAP inh,bIAP act,hIAP activ,bIAP inhibitor,mIAP act,hIAP block,mIAP inh conf
c1coc(C2Nc3cccc4cccc(c34)N2)c1,52*,0.7,1,31,0.48,-3,69*
Cc1ccc(C)c(N=Cc2cc3c(cc2[N+](=O)[O-])OCO3)c1,33,0.9,0.96,8,0.67,4,/
Cc1ccsc1/C=C/C1=Cc2c(sc(NC(=O)CSc3n[nH]c(N)n3)c2C#N)C(C)(C)C1,45*,0.8,0.87,17,0.55,13,64*
Cc1cc(C)cc(NC2=NC3(CCCCC3)N=C(N)N2)c1,-199,3.7*,0.99,-269,3*,1,-222
CC(C)Nc1nnc(SCC(=O)N2CCN(C(=O)c3ccco3)CC2)s1,-12,/,1.2,/,1.1,-17,/
CC(=O)NN1C(=O)/C(=C\c2ccc(O)cc2)SC1=S,28,0.5,0.68,/,0.72,32,/
CCc1ccccc1NC(=O)Nc1ccc(F)cc1,-22,0.9,1.1,12,1.2,-10,/
O=C(NC(=S)NN1CCOCC1)c1cc(Br)ccc1Cl,-1,/,1,/,1,0,/
CCCc1cc(=O)[nH]c(SCC(=O)c2ccc3c(c2)NC(=O)CO3)n1,2,/,0.99,/,0.98,1,/
CCN(CC(=O)NCc1cccs1)C(=O)Cc1ccc(Cl)c(Cl)c1,-4,/,1.1,/,1,-10,/
CCOC(=O)CSc1c(-c2ccc(Cl)cc2)[nH]c2ccccc12,3,0.9,1,8,0.97,-4,/
O=C1/C(=C\c2ccco2)SC(=S)N1C1CCS(=O)(=O)C1 (centres undefined),64*,/,1,/,0.36,0,71*
Oc1cc2c(cc1O)C1c3ccc(O)c(O)c3OCC1(O)C2 (centres undefined),74*,0.5,0.94,48,0.26,6,64*
COc1ccc(N2CCN(C(=O)CNC(=O)c3ccco3)CC2)cc1,-5,/,1,/,1.1,0,/
S=c1[nH]nc(-c2ccco2)n1/N=C/C=C/c1ccco1,69*,0.9,0.9,7,0.31,10,70*
Cc1cccc(NC(=S)NC2CCCC2)c1,-14,1.1,1.1,-9,1.1,-5,/
C#CCOCCOCCOCCNc1nc(N2CCN(C(=O)CCCCCCCCCCNC(=O)[C@H]([C@@H](C)CC)n3cc(CCCCCN)nn3)CC2)nc(N2CCN(C(=O)CCCCCCCCCCNC(=O)[C@H](CO)n3cc(CCCCCN)nn3)CC2)n1,-110,/,0.97,/,2.1*,3,-151
CC(C)c1ccc(NC(=O)NC(C)c2ccc3c(c2)OCO3)cc1 (centres undefined),-352,/,1.2,/,4.5*,-16,-231
Cc1oc(-c2ccc(Cl)cc2)cc1-c1nn2c(-c3ccoc3C)nnc2s1,41*,1,0.89,1,0.59,11,49*
O=C(NCCNc1ccccc1[N+](=O)[O-])c1cc(F)c(F)cc1Cl,4,/,1,/,0.95,0,/
COc1ccc(CNC(=O)NCc2ccc(OC)c(OC)c2)cc1OC,5,1,1,-2,0.95,-4,/
CC1CCCC(NC(=S)Nc2ccc(SC(F)F)cc2)C1C (centres undefined),i,0.8,1.1,24,8.1*,-15,-109
COc1ccc(S(=O)(=O)N(C)C[C@H]2Oc3ccc(NC(=O)Nc4ccc5c(c4)OCO5)cc3CC(=O)N([C@@H](C)CO)C[C@@H]2C)cc1,-44,/,1.2,/,1.4,-18,/
Cc1ccc(S(=O)(=O)N(C)C[C@H]2Oc3c(NC(=O)Nc4cccc5ccccc45)cccc3C(=O)N([C@@H](C)CO)C[C@@H]2C)cc1,-339,/,1.2,/,4.4*,-18,-214
CCN(CC)C(=O)c1[nH]cnc1C(=O)NCC(=O)OCc1ccccc1,4,/,1.2,/,0.96,-16,/
SMILES,mIAP inh,bIAP act,hIAP activ,bIAP inhibitor,mIAP act,hIAP block,mIAP inh conf
OC[C@@H]1[C@@H](c2ccccc2)C(c2cccc(Cl)c2)=NN1c1ccccc1,-151,/,/,/,2.5*,/,-128
COc1cc(/C=N/NC(=O)c2cc(O)cc(O)c2)ccc1OC(=O)c1ccccc1,50*,/,0.94,/,0.5,6,57*
Cc1ccc(N2CSC3=C(C#N)C(c4cccs4)CC(=O)N3C2)cc1 (centres undefined),46*,0.8,1.1,17,0.54,-14,46*
Cc1ccccc1OC(C)C(=O)NCCCN1CCOCC1 (centres undefined),5,/,0.87,/,0.95,13,/
Cc1sc(-n2c(C)cc(/C=C3\SC(=S)NC3=O)c2C)c(C#N)c1C,50*,0.8,0.95,20,0.5,5,64*
Cc1ccc(NC(=O)C2CCN(S(=O)(=O)c3c(C)nn(C)c3C)CC2)c(Cl)c1,6,/,1.1,/,0.94,-14,/
Cc1cc(Cl)cc(C)c1OCCCCn1ccnc1,-3,1.1,0.95,-9,1,5,/
CC(NC(=O)Nc1ccc(Cl)cc1)c1ccc2c(c1)OCO2 (centres undefined),-184,/,1.1,/,2.8*,-14,-153
NC(=O)CC1Nc2cccc3cccc(c23)NC1=O (centres undefined),41*,0.9,1.2,5,0.59,-17,50*
Cc1cc(C)cc(NC(=O)Cn2nnc3ccccc3c2=O)c1,4,1.1,0.88,-6,0.96,12,/
CCN(C(=O)C(C)N1C(=O)/C(=C/c2ccco2)SC1=S)C1CCS(=O)(=O)C1 (centres undefined),51*,/,1,/,0.49,0,70*
NS(=O)(=O)c1ccc(CCNC(=O)C(=O)c2cn(CC(=O)N3CCCC3)c3ccccc23)cc1,0,/,1.2,/,0.99,-18,/
O=C1CCCc2ccccc2N1,4,1,1.2,-2,0.96,-22,/
CC(C(=O)NCc1ccco1)n1ccc2cc(S(=O)(=O)N3CCCC3)ccc21 (centres undefined),-4,/,1.1,/,1,-5,/
COc1cc(CNc2ncnc3c2[nH]c2ccc(C)cc23)cc(OC)c1,-212,/,1.7,/,3.1*,-69,-197
Cc1nc(OCc2c(C)noc2C)c2ccccc2n1,2,1,1,-1,0.98,-2,/
COc1cccc(CC(=O)NN2C(=O)NC3(CCCCC3)C2=O)c1,-9,/,1.1,/,1.1,-8,/
O=C1C2C3C=CC(C3)C2C(=O)N1c1n[nH]c(-c2ccccc2)n1 (centres undefined),0,0.5,0.95,47,1,5,/
O=C(Nc1ccc(Cl)cc1)Nc1ccc(Cl)c(Cl)c1,-227,/,1.2,/,3.3*,-17,-127
COc1ccc(NS(=O)(=O)c2ccc(C)c(NC(=O)CN3C(=O)NC4(CCCC4)C3=O)c2)cc1,-14,/,0.88,/,1.1,12,/
CCCNC(=O)OCc1cccnc1Sc1ccc(C)cc1,10,1,1.1,-2,0.9,-14,/
CSc1nsc(SCC(=O)Nc2cccc(NC(C)=O)c2)n1,13,/,1,/,0.87,0,/
O=C(O)c1ccccc1-c1ccc(/C=c2\sc3nc4cc(Br)cnc4n3c2=O)o1,78*,1,1,2,0.22,0,75*
